Active and inactive are the calls of the source. The calls are words filed in the database; no cut-off is given here.

In assay [1] the test system is D283 Med. The assay can be described thus: Anti-proliferative activity against human D283 cells assessed as reduction in cell viability incubated for 48 hrs by MTT assay. The class given is functional, cell-based. A digest of the protocol: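 Cells seeded in triplicate at 2 × 10^3 per well and allowed to adhere for 24h. JQ1 was given as serial dilutions in full medium, 1nM-6µM, from a 10 mM DMSO stock. Viability was read by MTT at each time point and IC50 derived from dose-response curves. Culture media were RPMI 1640/10% FCS for HD-MB3 (plus 1% NEAA), ONS-76, Daoy and UW-228, and EMEM/10% FCS for D-283 and D-341.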

In assay [2] the test system is Daoy. As to the kind of experiment: Induction of apoptosis in human Daoy cells assessed as increase in population of cells in sub-G1 phase at 500 nM incubated for 72 hrs by ELISA. The class given is functional, cell-based.
Assay [3] deals with ONS-76. As to the kind of experiment: Induction of apoptosis in human ONS-76 cells assessed as increase in population of cells in sub-G1 phase at 500 nM incubated for 72 hrs by flow cytometry. The class given is functional, cell-based. A digest of the protocol: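 PI flow cytometry: cells seeded in triplicate, adhered 24h, then exposed to 500 nM JQ1 or DMSO control (methods give 48h culture, legend gives 72h). Harvested by trypsin, washed 3 times in PBS, stained with propidium iodide 15 min, DNA content read by flow cytometry. Sub-G1 fraction taken as apoptotic. Experiments repeated at least 3 times.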

Assay [4] relates to HD-MB03. As to the kind of experiment: Antiproliferative activity against human HD-MB03 cells at 500 nM incubated for 72 hrs by BrdU ELISA method. The class given is functional, cell-based. A digest of the protocol:
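Cells seeded in triplicate at 2 × 10^3 per well with 24h adherence, then treated with 500 nM JQ1 or DMSO control for 72h. Proliferation was measured by BrdU incorporation ELISA. Experiments were run independently at least 3 times.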

The subject of assay [5] is HD-MB03. As to the kind of experiment: Antitumor activity against human HD-MB03 cells xenografted in female athymic (nu/nu) mouse assessed as increase in mouse survival time at 50 mg/kg, ip for 28 days relative to untreated control. The class given is functional, organism-based. Conditions: time 28.0 day. A digest of the protocol: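 Female athymic nu/nu mice, 4 weeks old, received 2 × 10^7 HD-MB3 cells in Matrigel subcutaneously in the left flank. At 150–200 mm3 they were randomised, n=7 per group, to JQ1 50 mg/kg ip daily or vehicle for 28 days or until tumours exceeded 1000 mm3. Calipers were used, with volume = (breadth × length × height)/2. Time to 1000 mm3 was analysed by Kaplan-Meier.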

Assay [6] has as its target Bromodomain-containing protein 4 (Homo sapiens) (UniProt O60885). Conditions: HD-MB03, dose 500.0 nM, time 6-24 hrs.

As for `Cc1sc2c(c1C)C(c1ccc(Cl)cc1)=N[C@@H](CC(=O)OC(C)(C)C)c1nnc(C)n1-2`, the half-inhibitory concentration (IC50) in assay [1] is above 1 µM. Further, the result in assay [2], in assay [3], in assay [4] and in assay [5] was Active. In addition, the inhibition result in assay [6] is “Active”.
